Published values gathered from unrelated publications.
Protocols differ between the studies behind these lines. In brackets after ≈: the same amount, converted by molar mass.

COc1ccc(NC(=O)Nc2cccc(-c3cn(Cc4ccc(C)cc4)nn3)c2)cc1
viability (NCI-H1299; cell growth or viability, CCK-8; 50 µM, 72 h): 156%

Cc1ccc(N=Nc2c(N)nn3c(-c4ccco4)cc(-c4ccc(OCc5ccccc5)cc4)nc23)cc1
MBC (Enterobacter cloacae; microbial killing; ATCC23355): 125 µg/mL (≈ 250 µM)

O=C(NCc1cn(Cc2ccc(Br)cc2)nn1)Nc1ccccc1Br
viability (NCI-H1299; cell growth or viability, CCK-8; 50 µM, 72 h): 89.2%

COc1ccc(NC(=O)NCc2cn(Cc3ccc(Cl)cc3)nn2)cc1
viability (NCI-H1299; cell growth or viability, CCK-8; 50 µM, 72 h): 79.3%

O=C(Nc1ccc(-c2cn(Cc3ccc(Br)cc3)nn2)cc1)Nc1ccccc1Br
viability (NCI-H1299; cell growth or viability, CCK-8; 50 µM, 72 h): 115%

Nc1nn2c(-c3ccc(Cl)cc3Cl)cc(-c3ccc(OCc4ccccc4)cc3)nc2c1N=Nc1ccc(F)cc1
MBC (Enterobacter cloacae; microbial killing; ATCC23355): 62.5 µg/mL (≈ 107 µM)

CC(C)(C)c1cc(NC(=O)Nc2ccc(-c3cn4c(n3)sc3cc(OCCN5CCOCC5)ccc34)cc2)no1
GI50 (22Rv1; cell growth or viability; 72 h): > 10000 nM

COc1ccc(N=Nc2c(N)nn3c(-c4ccc(Cl)cc4Cl)cc(-c4ccc(OCc5ccccc5)cc4)nc23)cc1
MBC (Enterobacter cloacae; microbial killing; ATCC23355): 250 µg/mL (≈ 420 µM)

COc1ccc(NC(=O)Nc2cccc(-c3cn(Cc4ccc(Br)cc4)nn3)c2)cc1
viability (NCI-H1299; cell growth or viability, CCK-8; 50 µM, 72 h): 151%

Cc1n[nH]c2ccc3nc(-c4ccc(C(=O)NCCN(C)C)cc4)c4c(c3c12)CCCC4
GI50 (22Rv1; cell growth or viability; 72 h): 1780 nM

O=C(Nc1cccc(-c2cn(Cc3ccc(Cl)cc3)nn2)c1)Nc1ccccc1Br
viability (NCI-H1299; cell growth or viability, CCK-8; 50 µM, 72 h): 130%

Nc1nn2c(-c3ccco3)cc(-c3ccc(OCc4ccccc4)cc3)nc2c1N=Nc1ccc(F)cc1
MBC (Enterobacter cloacae; microbial killing; ATCC23355): 62.5 µg/mL (≈ 124 µM)

Cc1ccc2[nH]nc(-c3nnc(Nc4ccc(Cl)cc4)s3)c2c1
MIC (Serratia marcescens; microbial growth; ATCC8100): 65.8 µg/mL (≈ 192 µM)

COc1ccc(NC(=O)Nc2ccc(-c3cn(Cc4ccc(C)cc4)nn3)cc2)cc1
viability (NCI-H1299; cell growth or viability, CCK-8; 50 µM, 72 h): 104%

Cc1ccc(N=Nc2c(N)nn3c(-c4ccc(Cl)cc4Cl)cc(-c4ccc(OCc5ccccc5)cc4)nc23)cc1
MBC (Enterobacter cloacae; microbial killing; ATCC23355): 62.5 µg/mL (≈ 108 µM)

O=C(Nc1ccc(Cl)cc1)Nc1cccc(-c2cn(Cc3ccc(Cl)cc3)nn2)c1
viability (NCI-H1299; cell growth or viability, CCK-8; 50 µM, 72 h): 76.3%

CN(C)CCNC(=O)c1ccc(-c2nc3ccc4[nH]ncc4c3c3c2CCCC3)c(F)c1
GI50 (22Rv1; cell growth or viability; 72 h): 1280 nM

Cc1ccc2[nH]nc(-c3nnc(Nc4ccc(O)cc4)s3)c2c1
MIC (Serratia marcescens; microbial growth; ATCC8100): 62.8 µg/mL (≈ 194 µM)

O=C(NCc1cn(Cc2ccc(Cl)cc2)nn1)Nc1ccccc1Br
viability (NCI-H1299; cell growth or viability, CCK-8; 50 µM, 72 h): 90.7%
